Source: PubChem BioAssay
Most compounds without a hit are left out; they make up all but 4.6% or so of the library.
OX1R antag-1: OX1R (human) antagonism. O43613. inhibition, % at 6.6 µM. OX1R-expressing cells, FRET antagonist read-out. 330,000 tested, 1.8% active; in the data active means inhibition mostly above about 38%, no sharp cut-off; inactive means mostly below about 40%;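 further: 0% = agonist challenge alone and 100% = reference antagonist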
Target sequence (O43613 whole entry, looked up): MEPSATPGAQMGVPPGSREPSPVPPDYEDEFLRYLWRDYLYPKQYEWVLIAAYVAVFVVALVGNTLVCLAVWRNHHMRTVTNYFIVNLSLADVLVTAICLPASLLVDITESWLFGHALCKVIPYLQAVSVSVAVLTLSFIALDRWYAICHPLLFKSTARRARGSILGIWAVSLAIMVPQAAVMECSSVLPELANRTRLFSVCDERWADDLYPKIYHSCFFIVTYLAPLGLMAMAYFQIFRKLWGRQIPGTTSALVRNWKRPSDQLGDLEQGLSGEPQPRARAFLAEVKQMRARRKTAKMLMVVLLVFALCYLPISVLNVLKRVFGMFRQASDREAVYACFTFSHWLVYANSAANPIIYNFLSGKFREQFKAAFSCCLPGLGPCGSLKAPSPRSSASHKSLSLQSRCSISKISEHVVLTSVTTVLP
CHO parental Ca: counter-screen: ATP calcium response change in parental CHO cells; 330,000 tested, 0.63% active; AID 463079; inhibition, % at 5.6 µM; parental CHO-K1, ATP-induced calcium, Fluo-8 fluorescence;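 active means inhibition above that plate's mean sample inhibition plus 3 SD, cut at about 26% in these data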;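 further: 0% = ATP-challenged DMSO wells and 100% = DMSO wells without ATP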
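Material: Parental CHO cells | Reagent: ATP | Compound dosing: Single nominal dose of 5.6 µM per compound | Detection: Intracellular calcium via Fluo-8 no-wash fluorescent dye | Read-out: % inhibition of ATP-induced calcium mobilization | Benchmarks: Low control ATP plus DMSO, high control DMSO only | Replicates: Singlicate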
TAAR1 agonist: agonists of human TAAR1. AID 624467. CHO RD-HGA16 TAAR1, Fluo-8 calcium fluorescence; vehicle wells 0%, saturating PEA agonist 100%. Q96RJ0. activation, % at 3 µM. 360,000 tested, 0.99% active;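 active means activation above the mean activation of all test compounds in the run plus 3 SD, cut at about 38% in these data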
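Assay system: CHO-derived RD-HGA16 cells with stable Gα16 and human TAAR1; timing: 17-24 h seeding, 75 min 37 °C dye, 30 min RT; read-out: % activation from peak over basal fluorescence ratio, DMSO-to-PEA scaled; measured by: kinetic Fluo-8 calcium fluorescence; benchmarks: low control DMSO, high control PEA (EC100); doses: 3 µM single concentration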
TAAR1 antagonist: human TAAR1 antagonism; Q96RJ0; CHO RD-HGA16 TAAR1, Fluo-8 calcium fluorescence, antagonist; inhibition, % at 3 µM; 360,000 tested, 1.5% active; AID 624466;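 active means inhibition above a per-plate cutoff, the mean inhibition of test compounds on that plate plus 3 SD, cut at about 49% in these data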;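 further: 0% = DMSO plus EC80 beta-PEA response and 100% = DMSO alone without agonist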
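Material: CHO RD-HGA16 cells bearing hTAAR1; compound dosing: one-point dosing, 3 µM nominal final; schedule: dye loading 75 min at 37 °C, then 30 min room temperature; measured by: calcium fluorescence with Fluo-8; control set: vehicle and agonist controls; replication: n of 1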
OX1R antag-2: blocks the human orexin 1 receptor | AID 434989 | CHO/OX1R cells, Fluo-8 calcium fluorescence, orexin A | 330,000 tested, 0.43% active | inhibition, % at 5 µM;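 active means inhibition above its plate's threshold, mean inhibition of all tested compounds on the plate plus 3 SD, cut at about 37% in these data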;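 further: 0% = orexin A challenge wells and 100% = SB-334867-A antagonist wells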
GPR7 antag: antagonists of human GPR7 (neuropeptides B/W receptor 1) | P48145 | GPR7-expressing cells, fluorescence antagonist assay | inhibition, % at 4.4 µM | 290,000 tested, 1.1% active | AID 1861; in the data active means inhibition above about 16%, passing the limit was not always enough;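 further: cells stimulated with the agonist NPW; 0% = agonist with vehicle and 100% = vehicle without agonist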
Target sequence (P48145 whole entry, looked up): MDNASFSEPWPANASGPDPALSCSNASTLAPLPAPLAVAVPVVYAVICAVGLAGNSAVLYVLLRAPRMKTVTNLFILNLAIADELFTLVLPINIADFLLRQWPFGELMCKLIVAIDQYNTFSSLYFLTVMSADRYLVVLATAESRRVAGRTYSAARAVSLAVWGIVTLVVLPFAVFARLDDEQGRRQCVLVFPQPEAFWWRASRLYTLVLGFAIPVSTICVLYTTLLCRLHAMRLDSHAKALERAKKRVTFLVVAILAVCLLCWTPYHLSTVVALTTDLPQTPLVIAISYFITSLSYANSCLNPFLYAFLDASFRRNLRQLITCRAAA
TAAR1 ag conf: human TAAR1 agonism, confirmed; AID 651783; 2,400 tested, 82% active; CHO RD-HGA16 TAAR1, Fluo-8 calcium fluorescence; scaled: DMSO 0%, maximal phenethylamine 100%; activation, % at 3 µM; shares compounds with TAAR1 agonist;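 active means activation above a cutoff set at the run's mean compound activation plus 3 SD, cut at about 39% in these data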
Ga16 ag counter: nonselective agonism, TAAR1 counter-screen; 2,400 tested, 50% active; shares compounds with TAAR1 agonist; AID 651787; activation, % at 3 µM; CHO-Ga16 parental, Fluo-8 calcium fluorescence; normalized to maximal ATP response, DMSO zero;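 active means activation above the run cutoff, the mean activation over all tested wells plus 3 SD, cut at about 12% in these data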;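 further: 0% = DMSO wells and 100% = maximal ATP response on the peak over basal ratio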
TAAR1 desensitize: human TAAR1 agonist that also desensitizes the receptor. shares compounds with TAAR1 agonist. CHO RD-HGA16 hTAAR1, Fluo-8 calcium, beta-PEA response inhibition. inhibition, % at 3 µM. 2,400 tested, 46% active. AID 651951;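 active means inhibition above the run cutoff, the mean inhibition of all test compounds plus 3 SD, cut at about 49% in these data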;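 further: beta-PEA stimulus applied at its EC80; loss of beta-PEA calcium signal after compound pretreatment read as receptor desensitization; 0% = DMSO with beta-PEA at EC80 and 100% = DMSO alone without agonist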
Ga16 antag count: counter-screen for TAAR1 agonists: nonselective Ga16 antagonists | shares compounds with TAAR1 agonist | CHO-Ga16 ATP-induced calcium, Fluo-8 fluorescence | inhibition, % at 3 µM | 2,400 tested, 39% active | AID 651952;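 active means inhibition above the plate's mean compound inhibition plus 3 SD, computed per plate, cut at about 22% in these data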;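 further: 0% = EC80 ATP with DMSO and 100% = DMSO wells without ATP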
* marks the source's active call; other numbers are inactive results; / = not tested or not shown.

SMILES | OX1R antag-1 | CHO parental Ca | TAAR1 agonist | TAAR1 antagonist | OX1R antag-2 | GPR7 antag | TAAR1 ag conf | Ga16 ag counter | TAAR1 desensitize | Ga16 antag count
O=[N+]([O-])c1ccc(NCc2ccc(Cl)cc2)c2ccncc12 | 5 | -22 | 16 | -1 | -18 | -10 | / | / | / | /
Clc1ccc(CCNCc2ccncc2)c(Cl)c1 | -5 | -12 | 74* | 52* | -15 | 13 | 89* | 5 | 71* | 1
CN1/C(=C\C=C2C(=O)NC(=S)NC2=O)C(C)(C)c2ccccc21 | / | / | 308* | 95* | / | 4 | 191* | 208* | 90* | 92*
CN1C(=O)C(=CN2CCN(C(=O)c3ccco3)CC2)C(=O)N(C)C1=S | 6 | 8 | 53* | -9 | -1 | -9 | 75* | 6 | 21 | -1
O=C(NCCN1CCC2(CC1)C(=O)NCN2c1ccccc1)c1ccc(F)c(F)c1 | / | / | 110* | 103* | / | / | 102* | 67* | 104* | 87*
COc1ccc(CNCCc2ccc(Cl)cc2)c(OC)c1OC | 11 | -18 | 65* | -25 | -18 | 12 | 76* | 25* | 39 | 9
COc1cccc2c1C(=O)c1c(O)c3c(c(O)c1C2=O)CC(O)(C(C)=NO)CC3OC1CC(N)C(O)C(C)O1 (configuration not stated) | / | / | 8 | -4 | / | / | / | / | / | /
COc1ccc(CNCCc2cccc(F)c2)c2ccccc12 | / | / | / | / | / | 17 | / | / | / | /
Cc1cccc(N2C(=O)NC(=O)/C(=C\c3cc(C)n(-c4sc5c(c4C#N)CCCC5)c3C)C2=O)c1C | 9 | -6 | 5 | 9 | -15 | 0 | / | / | / | /
CCC(C)n1c(O)c(C=NCCc2ccccc2)c(=O)[nH]c1=S (configuration not stated) | 9 | -21 | 69* | 5 | -50 | -20 | 60* | 1 | 14 | 8
CCCCN1C(=O)/C(=C/C=C/c2ccco2)C(=O)NC1=S | / | / | 18 | 15 | / | -3 | / | / | / | /
CCC1([N+](=O)[O-])COP(N)(=O)OC1 (configuration not stated) | / | / | 0 | 0 | / | / | / | / | / | /
COC(=O)C1C(c2ccccc2)CC2CCC1N2C (configuration not stated) | / | / | 1 | -15 | / | / | / | / | / | /
O=C1NC(=S)NC(=O)C1=Cc1cccc2cc3ccccc3cc12 | / | / | 1 | -7 | / | 4 | / | / | / | /
Oc1ccccc1CN(CCc1ccccc1)Cc1ccccc1 | 30 | -36 | 49* | 32 | -53 | -11 | 75* | 16* | 89* | 14
CCN1CCN(C(c2cccs2)C(C)NC(=O)Oc2ccccc2)CC1 (configuration not stated) | 19 | -2 | 1 | -4 | 2 | 6 | / | / | / | /
c1ccc2c(c1)CC1CNCc3cccc(c31)S2 (configuration not stated) | 6 | -2 | 73* | 6 | -13 | 19 | 93* | 5 | 79* | -3
CCCCCc1nc2ccccc2c(=O)n1-c1ccccc1[N+](=O)[O-] | 12 | -21 | -1 | -13 | -40 | -1 | / | / | / | /
c1cnc(N2CCNCC2)nc1 | 17 | -6 | 23 | -20 | -8 | -10 | / | / | / | /
O=c1cc(C(F)(F)F)c2cc3c4c(c2o1)CCCN4CCC3 | 29 | 73* | 195* | 95* | 92* | 12 | 89* | 112* | 70* | 75*
Cc1ccc(S(=O)(=O)N2CCCC(C(=O)N3CCC4(CC3)OCCO4)C2)cc1 (configuration not stated) | 12 | -15 | 11 | 2 | -9 | -2 | / | / | / | /
NCCCC(=O)OC1N=C(c2ccccc2Cl)c2cc(Br)ccc2NC1=O (configuration not stated) | 16 | -11 | 2 | -1 | -12 | 0 | / | / | / | /
CCCCCc1nc2c(c(=O)c3ccccc3n2C)c(=O)n1C1CCCCCC1 | 19 | -15 | 125* | 85* | -8 | -4 | 122* | 96* | 93* | 85*
CCOc1ccccc1CNCCc1ccc2c(c1)OCO2 | 14 | -16 | 0 | -10 | -30 | 6 | / | / | / | /
CCOc1ccc([N+](=O)[O-])cc1CNCCc1ccccc1 | 38 | -14 | 52* | 27 | -27 | 44* | 66* | 2 | 51* | 18
SMILES | OX1R antag-1 | CHO parental Ca | TAAR1 agonist | TAAR1 antagonist | OX1R antag-2 | GPR7 antag | TAAR1 ag conf | Ga16 ag counter | TAAR1 desensitize | Ga16 antag count
O=C(NCCN1CCC2(CC1)C(=O)NCN2c1ccccc1)c1cccc2c1-c1ccccc1C2=O | / | / | 2 | -7 | / | / | / | / | / | /
c1ccc(Cc2cnc(N3CCNCC3)nc2)cc1 | / | / | 45* | -18 | / | / | 58* | 0 | 19 | 5
O=C(c1ccc(Cl)cc1)C1CCCN(Cc2cccc3cnccc23)C1 (configuration not stated) | 8 | -6 | -2 | -10 | -31 | -14 | / | / | / | /
Cc1ccccc1CCNCc1ccc(Br)cc1 | 5 | -5 | 71* | 50* | -13 | 2 | 93* | 14* | 67* | 12
COC(=O)c1ccc(CN2CCN(Cc3ccccc3)CC2)cc1 | 12 | -10 | 6 | -1 | -10 | -9 | / | / | / | /
CCOC(=O)C(O)(c1ccc(NC(=O)NC)cc1)C(F)(F)F (configuration not stated) | 5 | -1 | 1 | -9 | 7 | 5 | / | / | / | /
CCOC(=O)c1c(-n2c(C)cc(C=C3C(=O)NC(=O)NC3=O)c2C)sc2c1CCCC2 | 15 | -19 | 47* | 35 | -16 | -8 | 53* | 28* | 44 | 38*
CCNCC1(c2ccc(OC)c(OC)c2)CCCC1 | 6 | -13 | 4 | -8 | -23 | -6 | / | / | / | /
Cc1cc(S(=O)(=O)NCc2ccccc2)ccc1OCC(=O)N1CCN(C)CC1 | 9 | -6 | 12 | -2 | -21 | -5 | / | / | / | /
COC(=O)C1=CCCN(C)C1 | 9 | -11 | 54* | 11 | -6 | 0 | 88* | 1 | 57* | 4
C[C@H]1CCCC(=O)CCCCCc2cc(O)cc(O)c2C(=O)O1 | 24 | -23 | 11 | -8 | -15 | -1 | / | / | / | /
O=[N+]([O-])c1ccc(N2CCCCC2)c2ncccc12 | 44 | -6 | 0 | 3 | -23 | -3 | / | / | / | /
O=[N+]([O-])c1ccc(NCc2ccccc2)c2nonc12 | 45 | 94* | 954* | 107* | 108* | 34* | 496* | 650* | 105* | 103*
Cc1cc(C)cc(N2C(=O)NC(=O)/C(=C\C=C\c3ccco3)C2=O)c1 | 10 | -11 | 50* | 23 | 1 | 3 | 72* | 47* | 40 | 16
O=C(NCCN1CCC2(CC1)C(=O)NCN2c1ccccc1)c1cccc(F)c1 | / | / | 60* | 74* | / | / | 39* | 21* | 54* | 31*
